Results on 25 compounds are retold here after ChEMBL document CHEMBL4765310, “Discovery of 4-(3,5-dimethoxy-4-(((4-methoxyphenethyl)amino)methyl)phenoxy)-N-phenylaniline as a novel c-myc inhibitor against colorectal cancer in vitro and in vivo” (Eur J Med Chem, 2020).

pIC50: −log10 of the molar value. A value given as a limit tells only on which side of the number the result lay.

For one test, the system named is DLD-1. Briefly: Antiproliferative activity against human DLD-1 cells assessed as inhibition of cell viability measured after 72 hrs by MTT assay. The conditions noted are these: DLD-1, 72 h. The class given is functional, cell-based. The gist of the method: (§1)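 Cells kept at 37 °C, 5% CO₂ in RPMI 1640, L-15 or DMEM with 10% FBS and 1% penicillin-streptomycin. Plated at 2-4 × 10³ cells/well and dosed 24 h after plating. After 72 h exposure, MTT added for 2-4 h at 37 °C. Formazan dissolved in DMSO, absorbance read at 570 nm. IC50 is the mean of at least three independent experiments.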
Background: Tetrazolium assays rely on reduction of a dye to a coloured formazan, in cell work by metabolically active cells.

Another test has as its system HCT-15. The test can be described thus: Antiproliferative activity against human HCT-15 cells assessed as inhibition of cell viability measured after 72 hrs by MTT assay. The class given is functional, cell-based. The conditions noted are these: HCT-15, 72 h. The gist of the method:
as §1

Another test has as its system HT-29. The test can be described thus: Antiproliferative activity against human HT-29 cells assessed as inhibition of cell viability measured after 72 hrs by MTT assay. The format is functional, cell-based. The conditions noted are these: HT-29, 72 h. A digest of the protocol:
as §1

For another test, the system named is HCT-116. The test can be described thus: Antiproliferative activity against human HCT-116 cells assessed as inhibition of cell viability measured after 72 hrs by MTT assay. The conditions noted are these: HCT-116, 72 h. The class given is functional, cell-based. A digest of the protocol: as §1
For a further test, the species on record is Homo sapiens. Briefly: Inhibition of dimerization of N-terminal His6-tagged human c-Myc bHLHZip domain (353 to 439 residues)/Max(151 residues) (unknown origin) expressed in Escherichia coli BL21DE3 assessed as inhibition of c-Myc/Max/DNA complex formation at 20 uM preincubated with c-Myc/Max for 1.5 hrs followed by incubation with DNA oligo for 0.5 hrs by EMSA analysis relative to control. The conditions noted are these: time 2.0 hrs. The gist of the method:
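Gel-shift used His-tagged Myc/Max complex (50 nM) with a biotinylated E-box duplex oligo (50 nM). Buffer was PBS pH 7.0 with 10 mM EDTA, 500 mM KCl, 30 mM MgCl2, 5% glycerol, 0.1% NP40, 1.5 mM DTT and 10% DMSO. Protein was preincubated with compound at 20 μM for 1.5 h at room temperature, then DNA was added for 0.5 h. Inhibition is relative to DMSO; three independent experiments.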
For orientation: In EMSA bound probe runs differently from free probe, usually more slowly.

The nature of test [1]: Inhibition of dimerization of N-terminal His6-tagged human c-Myc bHLHZip domain (353 to 439 residues)/Max(151 residues) (unknown origin) expressed in Escherichia coli BL21DE3 measured after 1 hr by ELISA. A digest of the protocol: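 Myc bHLHZip (5.5 μg/well) was coated at 4 °C for 24 h in PBS pH 7.0 buffer (EDTA, KCl, MgCl2, glycerol, NP40, DTT), then blocked with 3% BSA for 2 h at 37 °C. Detection used rabbit anti-c-Myc, HRP anti-rabbit and TMB, read at 450 nm.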

In a further test the test system is SW-620. The test can be described thus: Antiproliferative activity against human SW-620 cells assessed as inhibition of cell viability measured after 72 hrs by MTT assay. The class given is functional, cell-based. The conditions noted are these: SW-620, 72 h. A digest of the protocol: as §1

In the case of `COc1cc(Oc2cccc(Nc3ccccc3)c2)cc(OC)c1CNCc1ccc(Br)cc1`, the pIC50 in the test on DLD-1 is 5.45; in the test on HCT-15, 5.27; with HT-29 it was 5.51; in the test with HCT-116 it was 5.21; in test [1], 3.89; in the test on SW-620, 4.95. In the test listed under Homo sapiens, the inhibition was 29.3%.
With `COc1ccc(CCNCc2ccc(Oc3cccc(Nc4ccccc4)c3)cc2)cc1`, the pIC50 in the test on DLD-1 was 5.33; with HCT-15, 5.66; with HT-29, 5.16; in the test with HCT-116, 5.40; in test [1] it was 3.94; in the test with SW-620 it was 4.84. Also, the inhibition in the test listed under Homo sapiens is 35.6%.
Turning to `COc1ccc(CCNCc2c(OC)cc(Oc3cccc(Nc4ccccc4)c3)cc2OC)cc1`, the pIC50 was 5.95 with DLD-1; 5.90 in the test with HCT-15; 5.99 in the test with HT-29; 6.01 in the test on HCT-116; 4.16 in test [1]; 5.21 with SW-620. In the test listed under Homo sapiens, the inhibition turned out to be 75.1%.
As for `COc1cc(Oc2cccc(Nc3ccccc3)c2)cc(OC)c1CN[C@H](C)c1ccccc1`, the pIC50 in the test on DLD-1 is 5.07; with HCT-15, 5.12; with HT-29 it was 5.29; in the test with HCT-116, below 4.70; in test [1], 3.94; in the test on SW-620 it was 4.73. Also, the inhibition in the test listed under Homo sapiens is 30.5%.
For `COc1ccc(CCCNCc2c(OC)cc(Oc3ccc(Nc4ccccc4)cc3)cc2OC)cc1`, the pIC50 with DLD-1 is 5.33; with HCT-15, 5.66; in the test with HT-29 it was 5.16; in the test with HCT-116, 5.49; in test [1], 4.14; in the test with SW-620, 4.84. Also, the inhibition in the test listed under Homo sapiens is 70.6%.
As to `COc1cccc(CCNCc2c(OC)cc(Oc3cccc(Nc4ccccc4)c3)cc2OC)c1`, the pIC50 with DLD-1 was 5.63; in the test with HCT-15, 5.89; with HT-29, 5.63; in the test on HCT-116, 5.40; in test [1] it was 4.11; with SW-620 it was 5.41. For the same compound, the inhibition in the test filed under Homo sapiens came to 60.8%.
Consider `COc1cc(Oc2cccc(Nc3ccccc3)c2)cc(OC)c1CNCc1ccc(O)cc1`, for which the pIC50 in the test on DLD-1 is 5.57; with HCT-15, 5.46; in the test with HT-29, 5.66; with HCT-116, 5.47; in test [1] it was 3.91; in the test on SW-620, 5.10. For the same compound, in the test listed under Homo sapiens, the inhibition was 31.8%.
Consider `COc1ccc(CCCNCc2c(OC)cc(Oc3cccc(Nc4ccccc4)c3)cc2OC)cc1`, for which the pIC50 was 5.60 in the test with DLD-1; 6.14 with HCT-15; 5.48 in the test with HT-29; 5.55 in the test on HCT-116; 3.83 in test [1]; 5.19 in the test on SW-620. Moreover, the inhibition in the test listed under Homo sapiens is 63.4%.
As for `COc1cc(Oc2cccc(Nc3ccccc3)c2)cc(OC)c1CNCCNC(C)=O`, the pIC50 was 5.22 with DLD-1; 5.29 in the test with HCT-15; 5.40 with HT-29; 4.74 in the test with HCT-116; below 3.82 in test [1]; 4.92 with SW-620. Moreover, in the test listed under Homo sapiens, the inhibition was determined as 10.2%.
Take `COc1cc(Oc2cccc(Nc3ccccc3)c2)cc(OC)c1CN(CCO)CCO`: the pIC50 is below 4.70 in the test on DLD-1; 5.05 in the test on HCT-15; below 4.70 in the test on HT-29; below 4.70 with HCT-116; below 3.82 in test [1]; below 4.70 in the test on SW-620. Also, the inhibition in the test listed under Homo sapiens worked out at 6.1%.
With `COc1cc(Oc2cccc(Nc3ccccc3)c2)cc(OC)c1CNCc1ccc(F)cc1`, the pIC50 in the test with DLD-1 was 5.58; with HCT-15, 5.44; in the test with HT-29, 5.56; in the test on HCT-116, 5.37; in test [1] it was 3.86; in the test with SW-620 it was 5.17. In addition, in the test filed under Homo sapiens, the inhibition was determined as 21.2%.
With `COc1ccc(CCNCc2ccc(Oc3cccc(Nc4ccccc4)c3)cc2OC)cc1`, the negative-log IC50 (pIC50) was 5.39 in the test on DLD-1; 5.99 in the test with HCT-15; 5.40 in the test with HT-29; 5.57 in the test on HCT-116; 3.99 in test [1]; 5.11 in the test on SW-620. Also, the inhibition in the test filed under Homo sapiens stood at 42.1%.
For `COc1ccccc1CCNCc1c(OC)cc(Oc2cccc(Nc3ccccc3)c2)cc1OC`, the pIC50 with DLD-1 was 5.63; with HCT-15, 5.92; in the test on HT-29 it was 5.67; in the test with HCT-116, 5.47; in test [1], 4.14; with SW-620, 5.44. Further, the inhibition in the test filed under Homo sapiens was 67.4%.
As for `COc1cc(Oc2cccc(Nc3ccccc3)c2)cc(OC)c1CNC(C)C`, the pIC50 in the test on DLD-1 is below 4.70; with HCT-15, below 4.70; in the test with HT-29, below 4.70; in the test with HCT-116, below 4.70; in test [1], below 3.82; in the test on SW-620, below 4.70.
`COc1cc(Oc2cccc(Nc3ccccc3)c2)cc(OC)c1CN(C)C`: the pIC50 in the test with DLD-1 was below 4.70; in the test on HCT-15, 4.81; in the test with HT-29, below 4.70; with HCT-116, 4.89; in test [1], below 3.82; in the test on SW-620 it was below 4.70. The inhibition in the test listed under Homo sapiens amounted to 3.2%.
For the compound `COc1cc(Oc2cccc(Nc3ccccc3)c2)cc(OC)c1CNCCc1ccc(Cl)cc1`, the pIC50 in the test on DLD-1 is 5.47; with HCT-15, 5.42; in the test with HT-29, 5.55; with HCT-116, 5.27; in test [1] it was 4.04; in the test with SW-620, 5.00. In addition, the inhibition in the test listed under Homo sapiens is 43.7%.
For `COc1cc(Oc2cccc(Nc3ccccc3)c2)cc(OC)c1CNCc1ccc(Cl)cc1`, the pIC50 in the test with DLD-1 is 5.43; with HCT-15, 5.31; with HT-29, 5.47; with HCT-116 it was 5.48; in test [1] it was 3.91; in the test on SW-620, 5.20. The inhibition in the test filed under Homo sapiens was determined as 25.7%.
As for `COc1cc(Oc2cccc(Nc3ccccc3)c2)cc(OC)c1CNCc1ccc(C)cc1`, the pIC50 was 5.22 with DLD-1; 5.27 with HCT-15; 5.41 with HT-29; 4.86 in the test on HCT-116; 3.92 in test [1]; 4.93 with SW-620. Besides, the inhibition in the test filed under Homo sapiens stood at 32.4%.
Consider `COc1cc(Oc2cccc(Nc3ccccc3)c2)cc(OC)c1CNCCc1ccc(F)cc1`, for which the pIC50 is 5.54 in the test on DLD-1; 5.63 in the test on HCT-15; 5.60 in the test on HT-29; 5.50 with HCT-116; 4.02 in test [1]; 5.05 in the test on SW-620. The inhibition in the test filed under Homo sapiens was determined as 40.5%.
For the compound `COc1cc(Oc2cccc(Nc3ccccc3)c2)cc(OC)c1CNCc1ccccc1`, the pIC50 is 5.28 with DLD-1; 5.30 with HCT-15; 5.48 in the test with HT-29; 5.39 with HCT-116; 3.90 in test [1]; 5.13 in the test on SW-620. For the same compound, the inhibition in the test filed under Homo sapiens amounted to 26.4%.
In the case of `COc1ccc(CCNCc2ccc(Oc3cccc(Nc4ccccc4)c3)c(OC)c2)cc1`, the pIC50 in the test on DLD-1 was 5.23; in the test with HCT-15, 5.47; with HT-29, 5.56; in the test with HCT-116 it was 5.51; in test [1], 3.97; with SW-620, 4.96. Also, the inhibition in the test listed under Homo sapiens is 42.3%.
`COc1cc(Oc2cccc(Nc3ccccc3)c2)cc(OC)c1CNCc1ccc2c(c1)OCO2`: the pIC50 in the test on DLD-1 was 5.07; with HCT-15, 5.05; with HT-29, 5.07; with HCT-116 it was below 4.70; in test [1], 3.98; with SW-620, below 4.70. In addition, the inhibition in the test filed under Homo sapiens stood at 42.1%.
In the case of `CNCc1c(OC)cc(Oc2cccc(Nc3ccccc3)c2)cc1OC`, the pIC50 in the test with DLD-1 is 4.93; in the test on HCT-15 it was 5.05; in the test on HT-29 it was 5.13; in the test on HCT-116, below 4.70; in test [1], below 3.82; in the test on SW-620 it was 4.82. Besides, the inhibition in the test filed under Homo sapiens was found to be 2.5%.
With `COc1cc(Oc2cccc(Nc3ccccc3)c2)cc(OC)c1CNCCc1ccc(C)cc1`, the pIC50 with DLD-1 was 5.73; with HCT-15 it was 5.54; in the test with HT-29, 5.90; with HCT-116, 5.48; in test [1], 4.06; in the test with SW-620, 5.24. Moreover, the inhibition in the test listed under Homo sapiens is 46.2%.
On to `COc1cc(Oc2cccc(Nc3ccccc3)c2)cc(OC)c1CN1CCN(CCO)CC1`, for which the pIC50 is below 4.70 in the test with DLD-1; 5.19 in the test on HCT-15; below 4.70 with HT-29; below 4.70 in the test with HCT-116; below 3.82 in test [1]; below 4.70 in the test with SW-620.

As usually defined, the pIC50 is the IC50 on a negative log10 scale, so that one unit is a factor of ten. What is called inhibition is the relative decrease from the control value, in per cent.
